# Assay results published in ChEMBL document CHEMBL4354828, “Discovery of Taniborbactam (VNRX-5133): A Broad-Spectrum Serine- and Metallo-β-lactamase Inhibitor for Carbapenem-Resistant Bacterial Infections” (J Med Chem, 2020).
# Experiments:
# [1] = Inhibition of bacterial AmpC using nitrocefin as substrate preincubated for 15 mins followed by susbtrate addition and measured after 10 mins by spectrophotometric method; design: species or system Bacteria
# [2] = Inhibition of bacterial VIM-2 using nitrocefin as substrate preincubated for 15 mins followed by susbtrate addition and measured after 10 mins by spectrophotometric method; design: species or system Bacteria
# Method in brief: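 Purified β-lactamase inhibition. IC50 values are the average of duplicates unless otherwise indicated.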
# [3] = Inhibition of bacterial CTX-M-15 using cefotaxime as substrate preincubated for 15 mins followed by susbtrate addition and measured after 10 mins by spectrophotometric method; design: species or system Bacteria
# [4] = Inhibition of bacterial CMY-2 using nitrocefin as substrate preincubated for 15 mins followed by susbtrate addition and measured after 10 mins by spectrophotometric method; design: species or system Bacteria
# [5] = Inhibition of bacterial OXA-1 using nitrocefin as substrate preincubated for 15 mins followed by susbtrate addition and measured after 10 mins by spectrophotometric method; design: species or system Bacteria
# [6] = Inhibition of bacterial IMP-1 using nitrocefin as substrate preincubated for 15 mins followed by susbtrate addition and measured after 10 mins by spectrophotometric method; design: species or system Bacteria
# [7] = test system: Klebsiella pneumoniae ATCC BAA-1705; assay: Inhibition of KPC-2 in Klebsiella pneumoniae ATCC BAA 1705 assessed as piperacillin antibacterial activity at 16 ug/ml after 16 to 20 hrs by CLSI-based microbroth dilution method (Rvb > […] ug/ml)
# Escherichia coli [8] = assay: Inhibition of NDM-1/CMY-6/OXA-1 in Escherichia coli CDC-0055 assessed as piperacillin antibacterial activity at 16 ug/ml after 16 to 20 hrs by CLSI-based microbroth dilution method
# Method in brief: (§1)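 MDR β-lactamase-producing Gram-negative clinical isolates. […] MIC was reported as the inhibitor concentration that restores the partner's antibacterial activity.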
# Klebsiella pneumoniae [9] = assay: Inhibition of OXA-232/OXA-9/TEM-1A/CTX-M-15/OXA-1 in Klebsiella pneumoniae CDC-0066 assessed as piperacillin antibacterial activity at 16 ug/ml after 16 to 20 hrs by CLSI-based microbroth dilution method (Rvb > […] ug/ml)
# Pseudomonas aeruginosa [10] = assay: Inhibition of KPC-2/PDC-42 in Pseudomonas aeruginosa CDC-0356 assessed as piperacillin antibacterial activity at 16 ug/ml after 16 to 20 hrs by CLSI-based microbroth dilution method (Rvb > […] ug/ml)
# Klebsiella pneumoniae [11] = assay: Inhibition of KPC-2/SHV12/TEM-1 in Klebsiella pneumoniae CDC-0361 assessed as piperacillin antibacterial activity at 16 ug/ml after 16 to 20 hrs by CLSI-based microbroth dilution method (Rvb > […] ug/ml)
# [12] = test system: Klebsiella pneumoniae ATCC BAA-1705; assay: Inhibition of KPC-2 in Klebsiella pneumoniae ATCC BAA 1705 assessed as cefepime antibacterial activity at 8 ug/ml after 16 to 20 hrs by CLSI-based microbroth dilution method; method in brief: as §1
# Escherichia coli [13] = assay: Inhibition of NDM-1/CMY-6/OXA-1 in Escherichia coli CDC-0055 assessed as cefepime antibacterial activity at 8 ug/ml after 16 to 20 hrs by CLSI-based microbroth dilution method; method in brief: as §1
# Klebsiella pneumoniae [14] = assay: Inhibition of OXA-232/OXA-9/TEM-1A/CTX-M-15/OXA-1 in Klebsiella pneumoniae CDC-0066 assessed as cefepime antibacterial activity at 8 ug/ml after 16 to 20 hrs by CLSI-based microbroth dilution method (Rvb > […] ug/ml)
# Pseudomonas aeruginosa [15] = assay: Inhibition of KPC-2/PDC-42 in Pseudomonas aeruginosa CDC-0356 assessed as cefepime antibacterial activity at 8 ug/ml after 16 to 20 hrs by CLSI-based microbroth dilution method (Rvb > […] ug/ml)
# Klebsiella pneumoniae [16] = assay: Inhibition of KPC-2/SHV12/TEM-1 in Klebsiella pneumoniae CDC-0361 assessed as cefepime antibacterial activity at 8 ug/ml after 16 to 20 hrs by CLSI-based microbroth dilution method (reference value: […] ug/ml)
# Escherichia coli [17] = assay: Inhibition of NDM in Escherichia coli CDC-0452 assessed as cefepime antibacterial activity after 16 to 20 hrs by CLSI-based microbroth dilution method (reference value: […] ug/ml)
# [18] = test system: Klebsiella pneumoniae ATCC BAA-1705; assay: Inhibition of KPC-2 in Klebsiella pneumoniae ATCC BAA 1705 assessed as meropenem antibacterial activity at 4 ug/ml after 16 to 20 hrs by CLSI-based microbroth dilution method (reference value: […] ug/ml)
# Klebsiella pneumoniae [19] = assay: Inhibition of VIM-27/CTX-M-15/SHV-11/OXA-1 in Klebsiella pneumoniae CDC-0040 assessed as meropenem antibacterial activity at 4 ug/ml after 16 to 20 hrs by CLSI-based microbroth dilution method
# Pseudomonas aeruginosa [20] = assay: Inhibition of KPC-2/PDC-42 in Pseudomonas aeruginosa CDC-0356 assessed as meropenem antibacterial activity at 4 ug/ml after 16 to 20 hrs by CLSI-based microbroth dilution method (reference value: […] ug/ml)
# Escherichia coli [21] = assay: Inhibition of NDM in Escherichia coli CDC-0452 assessed as meropenem antibacterial activity at 4 ug/ml after 16 to 20 hrs by CLSI-based microbroth dilution method (reference value: […] ug/ml)
# Escherichia coli [22] = assay: Inhibition of VIM-1/VIM-2/VIM-4/NDM-1 in Escherichia coli assessed as cefepime antibacterial activity at 4 ug/ml after 16 to 20 hrs by CLSI-based microbroth dilution method
# Method in brief: (§2)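 Panel of 14 clinical isolates expressing class B VIM- or NDM-type MBLs: E. coli (4), E. cloacae (2), K. pneumoniae (4), P. aeruginosa (1), A. baumannii (3).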
# Klebsiella pneumoniae [23] = assay: Inhibition of VIM-1/VIM-2/VIM-4/NDM-1 in Klebsiella pneumoniae assessed as cefepime antibacterial activity at 4 ug/ml after 16 to 20 hrs by CLSI-based microbroth dilution method
# Pseudomonas aeruginosa [24] = assay: Inhibition of VIM-1/VIM-2/VIM-4/NDM-1 in Pseudomonas aeruginosa assessed as cefepime antibacterial activity at 4 ug/ml after 16 to 20 hrs by CLSI-based microbroth dilution method; method in brief: as §2
# [25] = Half life in mouse at 10 mg/kg, iv after 1 to 6 hrs by LC-MS/MS analysis; format: ADME, organism-based; conditions: in vivo
# [26] = Clearance in mouse at […], iv after 1 to 6 hrs by LC-MS/MS analysis; format: ADME, organism-based; conditions: in vivo
# Pseudomonas aeruginosa [27] = assay: Inhibition of VIM in Pseudomonas aeruginosa CDC-0457 assessed as cefepime antibacterial activity at 8 ug/ml after 16 to 20 hrs by CLSI-based microbroth dilution method
# Pseudomonas aeruginosa [28] = assay: Inhibition of VIM in Pseudomonas aeruginosa CDC-0457 assessed as meropenem antibacterial activity at 4 ug/ml after 16 to 20 hrs by CLSI-based microbroth dilution method
SMILES,IC50 [1] [nM],IC50 [2] [nM],IC50 [3] [nM],IC50 [4] [nM],IC50 [5] [nM],IC50 [6] [µM],MIC [7] [µg/mL],MIC (Escherichia coli [8]) [µg/mL],MIC (Klebsiella pneumoniae [9]) [µg/mL],MIC (Pseudomonas aeruginosa [10]) [µg/mL],MIC (Klebsiella pneumoniae [11]) [µg/mL],MIC [12] [µg/mL],MIC (Escherichia coli [13]) [µg/mL],MIC (Klebsiella pneumoniae [14]) [µg/mL],MIC (Pseudomonas aeruginosa [15]) [µg/mL],MIC (Klebsiella pneumoniae [16]) [µg/mL],MIC (Escherichia coli [17]) [µg/mL],MIC [18] [µg/mL],MIC (Klebsiella pneumoniae [19]) [µg/mL],MIC (Pseudomonas aeruginosa [20]) [µg/mL],also measured
NCCN[C@H]1CC[C@H](CC(=O)N[C@H]2Cc3cccc(C(=O)O)c3OB2O)CC1,32,20,10,7,160,39.8,4,16,> 16,1,1,0.06,2,2,1,0.015,0.125,0.015,8,1,MIC (Escherichia coli [21]): 0.25 µg/mL; MIC50 (Escherichia coli [22]): 1 µg/mL; MIC90 (Escherichia coli [22]): 4 µg/mL; MIC50 (Klebsiella pneumoniae [23]): 1 µg/mL; MIC90 (Klebsiella pneumoniae [23]): 4 µg/mL; MIC50 (Pseudomonas aeruginosa [24]): 1 µg/mL; MIC90 (Pseudomonas aeruginosa [24]): 4 µg/mL; half-life [25]: 9.6 min; clearance [26]: 10.3 mL/min/kg; MIC (Pseudomonas aeruginosa [27]): 0.125 µg/mL; MIC (Pseudomonas aeruginosa [28]): > 16 µg/mL
NC(=O)[C@@H]1CC[C@@H]2CN1C(=O)N2OS(=O)(=O)O [AVIBACTAM],16,> 100000,3,7,40,> 100,4,16,8,1,2,0.06,16,1,1,0.0079,8,0.015,> 16,0.5,MIC (Escherichia coli [21]): 8 µg/mL; MIC50 (Escherichia coli [22]): > 32 µg/mL; MIC90 (Escherichia coli [22]): > 32 µg/mL; MIC50 (Klebsiella pneumoniae [23]): > 32 µg/mL; MIC90 (Klebsiella pneumoniae [23]): > 32 µg/mL; MIC50 (Pseudomonas aeruginosa [24]): > 32 µg/mL; MIC90 (Pseudomonas aeruginosa [24]): > 32 µg/mL; half-life [25]: 6 min; clearance [26]: 20.6 mL/min/kg; MIC (Pseudomonas aeruginosa [27]): > 16 µg/mL; MIC (Pseudomonas aeruginosa [28]): > 16 µg/mL
